≈ marks a conversion by molar mass, not a printed value. Calls of active or inactive are those of the source. The calls are words filed in the database; no cut-off is given here.
Assays:
Format in all cases: functional
[1] = test system: Staphylococcus epidermidis; experiment: Antibacterial activity against Staphylococcus albus NCIM 2178 assessed as zone of inhibition at 80 ug/well incubated for 24 to 48 hrs by agar well diffusion method; settings: for zone of inhibition at 80 µg/disc: read-out: IZ
How it was run: (§1)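 Strains from NCIM kept on nutrient agar slants at 4 C and grown overnight at 37 C in nutrient broth. 500 microlitres of 24-48 h culture swabbed onto nutrient agar. Compounds in DMSO loaded into 5 mm wells, with a DMSO vehicle plate and streptomycin reference. Incubated 24-48 h at 37 C. Zone of inhibition measured in mm and averaged over 4 replicates.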

Aspergillus niger [2] = experiment: Antifungal activity against Aspergillus niger NCIM 504 assessed as zone of inhibition at 80 ug/well incubated for 48 to 72 hrs by agar well diffusion method; settings: for zone of inhibition at 80 µg/disc: read-out: IZ
How it was run: (§2)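 Fungi kept on potato dextrose agar slants and grown in potato dextrose broth. 500 microlitres of 48-72 h spore suspension swabbed onto Mueller Hinton agar. Compounds in DMSO loaded into 5 mm wells, with a DMSO vehicle plate and fluconazole/ravuconazole positive-control plate. Incubated 48-72 h at 30 C. Clear zone measured in mm, mean of five replicates.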

Aspergillus niger [3] = experiment: Antifungal activity against Aspergillus niger NCIM 504 assessed as inhibition of fungal growth incubated for 48 to 72 hrs by broth microdilution susceptibility method
How it was run: (§3)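 Tube micro-dilution in Sabouraud liquid medium. Stocks were made in DMSO and serially diluted twofold in broth to final […]. Tubes inoculated with organisms grown in potato dextrose broth and held 48-72 h at 30 C. MIC is the lowest concentration with no growth. DMSO and uninoculated-media controls were included, in triplicate.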

Escherichia coli = experiment: Antibacterial activity against Escherichia coli NCIM 2574 assessed as zone of inhibition at 80 ug/well incubated for 24 to 48 hrs by agar well diffusion method; settings: for zone of inhibition at 80 µg/disc: read-out: IZ; how it was run: as §1
Rhodotorula glutinis [4] = experiment: Antifungal activity against Rhodotorula glutinis NCIM 3168 assessed as inhibition of fungal growth incubated for 48 to 72 hrs by broth microdilution susceptibility method; how it was run: as §3
Proteus mirabilis = experiment: Antibacterial activity against Proteus mirabilis NCIM 2388 assessed as zone of inhibition at 80 ug/well incubated for 24 to 48 hrs by agar well diffusion method; how it was run: as §1
Candida albicans [5] = experiment: Antifungal activity against Candida albicans NCIM 3100 assessed as zone of inhibition at 80 ug/well incubated for 48 to 72 hrs by agar well diffusion method; settings: for zone of inhibition at 80 µg/disc: read-out: IZ; how it was run: as §2
Rhodotorula glutinis [6] = experiment: Antifungal activity against Rhodotorula glutinis NCIM 3168 assessed as zone of inhibition at 80 ug/well incubated for 48 to 72 hrs by agar well diffusion method; settings: for zone of inhibition at 80 µg/disc: read-out: IZ; how it was run: as §2
Candida albicans [7] = experiment: Antifungal activity against Candida albicans NCIM 3100 assessed as inhibition of fungal growth incubated for 48 to 72 hrs by broth microdilution susceptibility method; how it was run: as §3

Cc1nc(-c2ccccc2)sc1-c1nn(-c2ccccc2)cc1-c1cn(Cc2ccc(Cl)cc2)nn1
zone of inhibition at 80 µg/disc [1]: 12.2 mm
zone of inhibition at 80 µg/disc (Aspergillus niger [2]): 13.6 mm
MIC (Aspergillus niger [3]): 31.2 µg/mL (≈ 61.4 µM)
zone of inhibition at 80 µg/disc (Escherichia coli): 13.2 mm
MIC (Rhodotorula glutinis [4]): 62.5 µg/mL (≈ 123 µM)
inhibition zone (IZ) (Proteus mirabilis): inactive
zone of inhibition at 80 µg/disc (Candida albicans [5]): 11.5 mm
zone of inhibition at 80 µg/disc (Rhodotorula glutinis [6]): 19 mm
MIC (Candida albicans [7]): inactive

C[C@@H](c1nc(-c2ccc(C#N)cc2)cs1)[C@](O)(Cn1cncn1)c1ccc(F)cc1F [RAVUCONAZOLE]
inhibition zone (IZ) [1]: inactive
zone of inhibition at 80 µg/disc (Aspergillus niger [2]): 20.2 mm
MIC (Aspergillus niger [3]): 31.2 µg/mL (≈ 71.4 µM)
inhibition zone (IZ) (Escherichia coli): inactive
MIC (Rhodotorula glutinis [4]): 15.6 µg/mL (≈ 35.7 µM)
inhibition zone (IZ) (Proteus mirabilis): inactive
zone of inhibition at 80 µg/disc (Candida albicans [5]): 28.6 mm
zone of inhibition at 80 µg/disc (Rhodotorula glutinis [6]): 20.1 mm
MIC (Candida albicans [7]): 7.81 µg/mL (≈ 17.9 µM)

Cc1nc(-c2ccc(F)cc2)sc1-c1nn(-c2ccccc2)cc1-c1cn(Cc2ccc(Cl)cc2)nn1
zone of inhibition at 80 µg/disc [1]: 11.8 mm
zone of inhibition at 80 µg/disc (Aspergillus niger [2]): 13.5 mm
MIC (Aspergillus niger [3]): 31.2 µg/mL (≈ 59.3 µM)
inhibition zone (IZ) (Escherichia coli): inactive
MIC (Rhodotorula glutinis [4]): 125 µg/mL (≈ 237 µM)
inhibition zone (IZ) (Proteus mirabilis): inactive
zone of inhibition at 80 µg/disc (Candida albicans [5]): 10.4 mm
zone of inhibition at 80 µg/disc (Rhodotorula glutinis [6]): 14.5 mm
MIC (Candida albicans [7]): inactive

Cc1nc(-c2ccc(Br)cc2)sc1-c1nn(-c2ccccc2)cc1-c1cn(Cc2ccc(Cl)cc2)nn1
inhibition zone (IZ) [1]: inactive
zone of inhibition at 80 µg/disc (Aspergillus niger [2]): 13.5 mm
MIC (Aspergillus niger [3]): 62.5 µg/mL (≈ 106 µM)
zone of inhibition at 80 µg/disc (Escherichia coli): 11 mm
MIC (Rhodotorula glutinis [4]): 125 µg/mL (≈ 213 µM)
inhibition zone (IZ) (Proteus mirabilis): inactive
zone of inhibition at 80 µg/disc (Candida albicans [5]): 14.8 mm
zone of inhibition at 80 µg/disc (Rhodotorula glutinis [6]): 14.8 mm
MIC (Candida albicans [7]): 125 µg/mL (≈ 213 µM)

CN[C@@H]1[C@H](O[C@H]2[C@H](O[C@H]3[C@H](O)[C@@H](O)[C@H](N=C(N)N)[C@@H](O)[C@@H]3N=C(N)N)O[C@@H](C)[C@]2(O)C=O)O[C@@H](CO)[C@H](O)[C@H]1O [STREPTOMYCIN]
zone of inhibition at 80 µg/disc [1]: 21.6 mm
inhibition zone (IZ) (Aspergillus niger [2]): inactive
zone of inhibition at 80 µg/disc (Escherichia coli): 25 mm
zone of inhibition at 80 µg/disc (Proteus mirabilis; read-out: IZ): 18.5 mm
inhibition zone (IZ) (Candida albicans [5]): inactive
inhibition zone (IZ) (Rhodotorula glutinis [6]): inactive

Cc1ccc(-c2nc(C)c(-c3nn(-c4ccccc4)cc3-c3cn(Cc4ccccc4)nn3)s2)cc1
zone of inhibition at 80 µg/disc [1]: 11.2 mm
inhibition zone (IZ) (Aspergillus niger [2]): inactive
MIC (Aspergillus niger [3]): 62.5 µg/mL (≈ 128 µM)
inhibition zone (IZ) (Escherichia coli): inactive
MIC (Rhodotorula glutinis [4]): 125 µg/mL (≈ 256 µM)
inhibition zone (IZ) (Proteus mirabilis): inactive
zone of inhibition at 80 µg/disc (Candida albicans [5]): 15.8 mm
zone of inhibition at 80 µg/disc (Rhodotorula glutinis [6]): 18.4 mm
MIC (Candida albicans [7]): 125 µg/mL (≈ 256 µM)

Cc1nc(-c2ccc(Cl)cc2)sc1-c1nn(-c2ccccc2)cc1-c1cn(Cc2ccc(Cl)cc2)nn1
zone of inhibition at 80 µg/disc [1]: 11.5 mm
zone of inhibition at 80 µg/disc (Aspergillus niger [2]): 12.3 mm
MIC (Aspergillus niger [3]): 125 µg/mL (≈ 230 µM)
zone of inhibition at 80 µg/disc (Escherichia coli): 9.8 mm
MIC (Rhodotorula glutinis [4]): 62.5 µg/mL (≈ 115 µM)
inhibition zone (IZ) (Proteus mirabilis): inactive
zone of inhibition at 80 µg/disc (Candida albicans [5]): 11.3 mm
zone of inhibition at 80 µg/disc (Rhodotorula glutinis [6]): 14 mm
MIC (Candida albicans [7]): inactive

Cc1ccc(Cn2cc(-c3cn(-c4ccccc4)nc3-c3sc(-c4ccc(Cl)cc4)nc3C)nn2)cc1
zone of inhibition at 80 µg/disc [1]: 12 mm
zone of inhibition at 80 µg/disc (Aspergillus niger [2]): 11.4 mm
MIC (Aspergillus niger [3]): 125 µg/mL (≈ 239 µM)
zone of inhibition at 80 µg/disc (Escherichia coli): 12.4 mm
MIC (Rhodotorula glutinis [4]): 125 µg/mL (≈ 239 µM)
inhibition zone (IZ) (Proteus mirabilis): inactive
zone of inhibition at 80 µg/disc (Candida albicans [5]): 13.8 mm
zone of inhibition at 80 µg/disc (Rhodotorula glutinis [6]): 11.4 mm
MIC (Candida albicans [7]): 250 µg/mL (≈ 478 µM)

Cc1nc(-c2ccc(Br)cc2)sc1-c1nn(-c2ccccc2)cc1-c1cn(Cc2ccc(Br)cc2)nn1
inhibition zone (IZ) [1]: inactive
inhibition zone (IZ) (Aspergillus niger [2]): inactive
MIC (Aspergillus niger [3]): inactive
inhibition zone (IZ) (Escherichia coli): inactive
MIC (Rhodotorula glutinis [4]): inactive
inhibition zone (IZ) (Proteus mirabilis): inactive
zone of inhibition at 80 µg/disc (Candida albicans [5]): 15 mm
inhibition zone (IZ) (Rhodotorula glutinis [6]): inactive
MIC (Candida albicans [7]): inactive

Cc1nc(-c2ccc(Cl)cc2)sc1-c1nn(-c2ccccc2)cc1-c1cn(Cc2ccc(Br)cc2)nn1
zone of inhibition at 80 µg/disc [1]: 11.8 mm
zone of inhibition at 80 µg/disc (Aspergillus niger [2]): 12 mm
MIC (Aspergillus niger [3]): 62.5 µg/mL (≈ 106 µM)
zone of inhibition at 80 µg/disc (Escherichia coli): 11 mm
MIC (Rhodotorula glutinis [4]): 62.5 µg/mL (≈ 106 µM)
inhibition zone (IZ) (Proteus mirabilis): inactive
zone of inhibition at 80 µg/disc (Candida albicans [5]): 17.6 mm
zone of inhibition at 80 µg/disc (Rhodotorula glutinis [6]): 18.8 mm
MIC (Candida albicans [7]): 250 µg/mL (≈ 425 µM)

Cc1ccc(-c2nc(C)c(-c3nn(-c4ccccc4)cc3-c3cn(Cc4ccc(F)cc4)nn3)s2)cc1
zone of inhibition at 80 µg/disc [1]: 11.2 mm
zone of inhibition at 80 µg/disc (Aspergillus niger [2]): 16.3 mm
MIC (Aspergillus niger [3]): 62.5 µg/mL (≈ 123 µM)
zone of inhibition at 80 µg/disc (Escherichia coli): 10.6 mm
MIC (Rhodotorula glutinis [4]): 125 µg/mL (≈ 247 µM)
inhibition zone (IZ) (Proteus mirabilis): inactive
zone of inhibition at 80 µg/disc (Candida albicans [5]): 12.5 mm
zone of inhibition at 80 µg/disc (Rhodotorula glutinis [6]): 16.2 mm
MIC (Candida albicans [7]): inactive

Cc1nc(-c2ccc(Cl)cc2)sc1-c1nn(-c2ccccc2)cc1-c1cn(Cc2ccccc2)nn1
zone of inhibition at 80 µg/disc [1]: 11 mm
zone of inhibition at 80 µg/disc (Aspergillus niger [2]): 12.3 mm
MIC (Aspergillus niger [3]): 31.2 µg/mL (≈ 61.4 µM)
zone of inhibition at 80 µg/disc (Escherichia coli): 12.8 mm
MIC (Rhodotorula glutinis [4]): 125 µg/mL (≈ 246 µM)
inhibition zone (IZ) (Proteus mirabilis): inactive
zone of inhibition at 80 µg/disc (Candida albicans [5]): 15.2 mm
zone of inhibition at 80 µg/disc (Rhodotorula glutinis [6]): 15.2 mm
MIC (Candida albicans [7]): 500 µg/mL (≈ 982 µM)

Cc1nc(-c2ccc(F)cc2)sc1-c1nn(-c2ccccc2)cc1-c1cn(Cc2ccc(Br)cc2)nn1
zone of inhibition at 80 µg/disc [1]: 11.4 mm
zone of inhibition at 80 µg/disc (Aspergillus niger [2]): 16.8 mm
MIC (Aspergillus niger [3]): 125 µg/mL (≈ 219 µM)
inhibition zone (IZ) (Escherichia coli): inactive
MIC (Rhodotorula glutinis [4]): 62.5 µg/mL (≈ 109 µM)
inhibition zone (IZ) (Proteus mirabilis): inactive
zone of inhibition at 80 µg/disc (Candida albicans [5]): 14.4 mm
zone of inhibition at 80 µg/disc (Rhodotorula glutinis [6]): 16.5 mm
MIC (Candida albicans [7]): 125 µg/mL (≈ 219 µM)

OC(Cn1cncn1)(Cn1cncn1)c1ccc(F)cc1F [FLUCONAZOLE]
inhibition zone (IZ) [1]: inactive
zone of inhibition at 80 µg/disc (Aspergillus niger [2]): 18.4 mm
MIC (Aspergillus niger [3]): 7.81 µg/mL (≈ 25.5 µM)
inhibition zone (IZ) (Escherichia coli): inactive
MIC (Rhodotorula glutinis [4]): 7.81 µg/mL (≈ 25.5 µM)
inhibition zone (IZ) (Proteus mirabilis): inactive
zone of inhibition at 80 µg/disc (Candida albicans [5]): 20.2 mm
zone of inhibition at 80 µg/disc (Rhodotorula glutinis [6]): 25.3 mm
MIC (Candida albicans [7]): 7.81 µg/mL (≈ 25.5 µM)

Cc1nc(-c2ccc(Br)cc2)sc1-c1nn(-c2ccccc2)cc1-c1cn(Cc2ccccc2)nn1
zone of inhibition at 80 µg/disc [1]: 14.6 mm
zone of inhibition at 80 µg/disc (Aspergillus niger [2]): 13.4 mm
MIC (Aspergillus niger [3]): 62.5 µg/mL (≈ 113 µM)
zone of inhibition at 80 µg/disc (Escherichia coli): 11.5 mm
MIC (Rhodotorula glutinis [4]): 62.5 µg/mL (≈ 113 µM)
inhibition zone (IZ) (Proteus mirabilis): inactive
zone of inhibition at 80 µg/disc (Candida albicans [5]): 14.6 mm
zone of inhibition at 80 µg/disc (Rhodotorula glutinis [6]): 16.2 mm
MIC (Candida albicans [7]): 125 µg/mL (≈ 226 µM)

Cc1nc(-c2ccc(Cl)cc2)sc1-c1nn(-c2ccccc2)cc1-c1cn(Cc2ccc(F)cc2)nn1
zone of inhibition at 80 µg/disc [1]: 11.3 mm
zone of inhibition at 80 µg/disc (Aspergillus niger [2]): 12.5 mm
MIC (Aspergillus niger [3]): 62.5 µg/mL (≈ 119 µM)
zone of inhibition at 80 µg/disc (Escherichia coli): 12.2 mm
MIC (Rhodotorula glutinis [4]): 125 µg/mL (≈ 237 µM)
inhibition zone (IZ) (Proteus mirabilis): inactive
zone of inhibition at 80 µg/disc (Candida albicans [5]): 13.8 mm
zone of inhibition at 80 µg/disc (Rhodotorula glutinis [6]): 20 mm
MIC (Candida albicans [7]): 250 µg/mL (≈ 474 µM)

Cc1nc(-c2ccccc2)sc1-c1nn(-c2ccccc2)cc1-c1cn(Cc2ccccc2)nn1
MIC (Aspergillus niger [3]): inactive
MIC (Rhodotorula glutinis [4]): inactive
inhibition zone (IZ) (Proteus mirabilis): inactive
MIC (Candida albicans [7]): inactive

Reference: ChEMBL document CHEMBL4396915, “Synthesis of new thiazolyl-pyrazolyl-1,2,3-triazole derivatives as potential antimicrobial agents” (2019)
